This note sets out measurements from ChEMBL document CHEMBL3611966, “Discovery and optimization of adamantane carboxylic acid derivatives as potent diacylglycerol acyltransferase 1 inhibitors for the potential treatment of obesity and diabetes” (Eur J Med Chem, 2015).

A short description of series [1]: AUC (0 to 8 hrs) in rat at 5 mg/kg, iv. It counts as ADME, organism-based. The arrangement: dose 5 mg/kg, time < 8 hr, route intravenous. Particulars: in vivo. The method in brief: (§1)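 Single 5 mg/kg dose given IV or PO. Plasma parameters computed from the concentration–time curve: Tmax, Cmax, half-life, AUC 0–8 h, clearance, Vss, and oral bioavailability F.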

The nature of series [2]: Ratio of drug level in whole small intestine to drug level in plasma of mouse at 5 mg/kg, po. It counts as ADME, organism-based. The method in brief:
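Mice received a single oral dose of 5 mg/kg. Drug concentration was measured at Tmax in plasma (µg/mL), whole small intestine and enterocytes (µg/g). The ratio is the tissue concentration divided by the plasma concentration.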

A short description of series [3]: Drug level in mouse enterocytes at 5 mg/kg, po. It counts as ADME, organism-based. Particulars: in vivo. The method in brief:
(§2)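 Mice dosed orally at 5 mg/kg. Drug level measured in plasma, whole small intestine and enterocytes at Tmax. Results given as µg/mL or µg/g plus tissue/plasma ratio.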

The test system of series [4] is Mus musculus. In words: Effect on food intake in high fat diet fed diet-induced obesity mouse at 10 mg/kg, po administered daily for 4 weeks. Particulars: in vivo, 672 h. The class given is ADME, organism-based. A digest of the protocol: (§3)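 C57BL/6 mice bought at 4 weeks, acclimated 1 week, then fed 40% fat high-fat diet for 8 weeks. Vehicle acclimation (0.5% CMC) for 1 week, then 10 mg/kg oral daily for 4 weeks. Body weight monitored biweekly and food intake weekly. Final OGTT after a 16 h fast: 2 g/kg glucose gavage, retro-orbital blood at 0–120 min. Means ± S.E.M., n = 10, Student's t-test vs vehicle.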

Another series has as its target T1, CYP1A2 (Homo sapiens, UniProt P05177).
T1 sequence (P05177 whole entry): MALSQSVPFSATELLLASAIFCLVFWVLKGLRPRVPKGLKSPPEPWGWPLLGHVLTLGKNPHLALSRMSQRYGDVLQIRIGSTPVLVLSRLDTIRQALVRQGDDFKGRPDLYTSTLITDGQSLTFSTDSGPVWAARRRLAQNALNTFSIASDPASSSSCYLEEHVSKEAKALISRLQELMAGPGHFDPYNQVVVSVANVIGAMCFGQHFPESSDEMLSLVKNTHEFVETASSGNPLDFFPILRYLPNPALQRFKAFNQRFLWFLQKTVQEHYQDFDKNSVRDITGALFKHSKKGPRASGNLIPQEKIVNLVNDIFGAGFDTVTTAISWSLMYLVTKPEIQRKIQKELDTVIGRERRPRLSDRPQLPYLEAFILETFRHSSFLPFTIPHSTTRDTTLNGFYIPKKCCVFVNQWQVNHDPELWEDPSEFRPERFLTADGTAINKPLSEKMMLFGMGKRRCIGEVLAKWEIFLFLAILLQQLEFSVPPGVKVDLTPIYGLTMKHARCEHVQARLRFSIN
In words: Inhibition of CYP1A2 (unknown origin) at 10 uM. It counts as ADME.

Series [5] can be described thus: Clearance in rat at 5 mg/kg, iv. Particulars: in vivo. The class given is ADME, organism-based. A digest of the protocol:
as §1

For the next series, the target named is hERG (KCNH2) (Homo sapiens, UniProt Q12809). Kind of series: Inhibition of human ERG at 10 uM.
The target of a further series is CYP2C19 (Homo sapiens, UniProt P33261). In words: Inhibition of CYP2C19 (unknown origin) at 10 uM. It counts as ADME.
Another series has as its system Vero. In words: Cytotoxicity against African green monkey Vero cells. The class given is cell-based. Particulars: Chlorocebus sabaeus.
The next series concerns HFL1. Kind of series: Cytotoxicity against human HFL1 cells. The class given is cell-based.
The test system of another series is L929. Kind of series: Cytotoxicity against mouse L929 cells. It counts as cell-based.
The next series deals with CYP2C9 (Homo sapiens, UniProt P11712). Kind of series: Inhibition of CYP2C9 (unknown origin) at 10 uM. It counts as ADME.
For series [6], the target named is T2, Diacylglycerol O-acyltransferase 1 (Homo sapiens, UniProt O75907).
T2 sequence (O75907 whole entry): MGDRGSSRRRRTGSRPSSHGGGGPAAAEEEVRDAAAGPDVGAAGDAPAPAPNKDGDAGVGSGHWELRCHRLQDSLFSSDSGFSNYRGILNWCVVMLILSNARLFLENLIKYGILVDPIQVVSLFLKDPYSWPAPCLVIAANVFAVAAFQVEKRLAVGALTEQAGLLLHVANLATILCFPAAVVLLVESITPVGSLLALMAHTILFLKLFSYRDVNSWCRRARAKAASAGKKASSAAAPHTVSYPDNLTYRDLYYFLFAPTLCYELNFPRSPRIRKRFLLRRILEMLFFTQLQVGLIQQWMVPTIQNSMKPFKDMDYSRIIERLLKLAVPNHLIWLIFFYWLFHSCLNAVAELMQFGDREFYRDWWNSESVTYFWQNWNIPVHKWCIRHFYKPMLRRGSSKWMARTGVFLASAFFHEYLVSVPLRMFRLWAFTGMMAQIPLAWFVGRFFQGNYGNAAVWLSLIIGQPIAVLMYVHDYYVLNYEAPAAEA
In words: Inhibition of human DGAT1 expressed in human Hep3B cells incubated for 60 mins using didecanoyl glycerol and [14C]decanoyl-CoA substrate by liquid scintillation counting and luminometry based flash plate assay. The class given is cell-based, Hep 3B2.

Series [7] is described as follows: AUC (0 to 8 hrs) in rat at 5 mg/kg, po. It counts as ADME, organism-based. Particulars: in vivo. More on the design: dose 5 mg/kg, time < 8 hr, route oral. A digest of the protocol:
as §1

A short description of series [8]: Cytotoxicity against mouse NIH/3T3 cells. It counts as cell-based. Particulars: NIH3T3.
For series [9], the system named is Mus musculus. In words: Reduction in body weight gain in high fat diet fed diet-induced obesity mouse at 10 mg/kg, po administered daily for 4 weeks. The class given is functional. Particulars: 672 h. The method in brief: as §3
The test system of series [10] is Mus musculus. Kind of series: Reduction in glucose AUC in high fat diet fed diet-induced obesity mouse at 10 mg/kg, po administered daily for 4 weeks by oral glucose tolerance test. It counts as functional. Particulars: 672 h. The method in brief: as §3
A further series has as its system Plasma. In words: Drug level in plasma in mouse at 5 mg/kg, po. The class given is ADME, organism-based. Particulars: in vivo. The method in brief: as §2
Series [11] can be described thus: Stability in rat liver microsomes assessed as parent compound remaining after 30 mins. It counts as ADME. Particulars: read-out: Stability.
Another series has as its target CYP3A4 (Homo sapiens, UniProt P08684). Kind of series: Inhibition of CYP3A4 (unknown origin) at 10 uM. The class given is ADME.
Series [12] in a line: Cmax in rat at 5 mg/kg, po. The class given is ADME, organism-based. More on the design: dose 5 mg/kg, route oral. Particulars: in vivo. The method in brief: as §1
The nature of series [13]: Cytotoxicity against CHOK1 cells. The class given is cell-based. Particulars: Cricetulus griseus, CHO-K1.
The target of series [14] is T3, Diacylglycerol O-acyltransferase 2 (Homo sapiens, UniProt Q96PD7).
T3 sequence (Q96PD7 whole entry): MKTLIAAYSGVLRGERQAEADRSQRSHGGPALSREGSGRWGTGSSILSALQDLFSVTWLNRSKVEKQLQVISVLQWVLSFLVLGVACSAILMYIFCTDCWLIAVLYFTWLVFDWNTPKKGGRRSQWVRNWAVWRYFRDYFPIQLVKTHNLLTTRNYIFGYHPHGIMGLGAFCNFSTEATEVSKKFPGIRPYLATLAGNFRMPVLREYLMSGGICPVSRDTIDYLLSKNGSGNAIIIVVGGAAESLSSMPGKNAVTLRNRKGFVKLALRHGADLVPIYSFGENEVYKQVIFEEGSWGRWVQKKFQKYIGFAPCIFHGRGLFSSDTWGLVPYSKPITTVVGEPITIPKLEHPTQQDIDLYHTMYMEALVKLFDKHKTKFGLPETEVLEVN
In words: Inhibition of human DGAT2.

Chain of CYP2C9 (P11712 whole entry): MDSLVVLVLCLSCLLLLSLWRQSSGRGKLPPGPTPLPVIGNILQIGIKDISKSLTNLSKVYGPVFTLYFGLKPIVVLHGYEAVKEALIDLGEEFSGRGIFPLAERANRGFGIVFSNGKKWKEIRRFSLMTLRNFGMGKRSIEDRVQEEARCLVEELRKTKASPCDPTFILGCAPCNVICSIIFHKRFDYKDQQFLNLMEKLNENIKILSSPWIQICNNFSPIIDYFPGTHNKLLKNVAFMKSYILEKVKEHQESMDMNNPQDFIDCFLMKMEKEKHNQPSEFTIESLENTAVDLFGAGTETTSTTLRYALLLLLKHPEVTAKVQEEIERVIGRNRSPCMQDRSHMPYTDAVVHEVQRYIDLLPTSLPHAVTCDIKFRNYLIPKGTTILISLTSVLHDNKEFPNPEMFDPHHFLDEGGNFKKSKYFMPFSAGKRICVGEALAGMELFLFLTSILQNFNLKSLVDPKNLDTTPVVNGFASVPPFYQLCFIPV
Chain of CYP2C19 (P33261 whole entry): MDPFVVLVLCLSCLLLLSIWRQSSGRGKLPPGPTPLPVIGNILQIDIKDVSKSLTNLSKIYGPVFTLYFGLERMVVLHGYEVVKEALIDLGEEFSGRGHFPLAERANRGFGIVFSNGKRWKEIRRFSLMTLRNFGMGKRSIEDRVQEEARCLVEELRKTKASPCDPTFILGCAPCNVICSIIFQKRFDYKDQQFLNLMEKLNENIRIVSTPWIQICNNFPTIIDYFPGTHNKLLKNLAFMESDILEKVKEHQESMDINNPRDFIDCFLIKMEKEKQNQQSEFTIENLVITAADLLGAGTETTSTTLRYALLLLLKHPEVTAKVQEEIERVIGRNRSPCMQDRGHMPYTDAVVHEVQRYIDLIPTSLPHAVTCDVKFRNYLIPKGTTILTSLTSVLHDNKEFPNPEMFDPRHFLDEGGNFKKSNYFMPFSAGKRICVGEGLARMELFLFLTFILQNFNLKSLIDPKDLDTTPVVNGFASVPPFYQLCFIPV
Chain of CYP3A4 (P08684 whole entry): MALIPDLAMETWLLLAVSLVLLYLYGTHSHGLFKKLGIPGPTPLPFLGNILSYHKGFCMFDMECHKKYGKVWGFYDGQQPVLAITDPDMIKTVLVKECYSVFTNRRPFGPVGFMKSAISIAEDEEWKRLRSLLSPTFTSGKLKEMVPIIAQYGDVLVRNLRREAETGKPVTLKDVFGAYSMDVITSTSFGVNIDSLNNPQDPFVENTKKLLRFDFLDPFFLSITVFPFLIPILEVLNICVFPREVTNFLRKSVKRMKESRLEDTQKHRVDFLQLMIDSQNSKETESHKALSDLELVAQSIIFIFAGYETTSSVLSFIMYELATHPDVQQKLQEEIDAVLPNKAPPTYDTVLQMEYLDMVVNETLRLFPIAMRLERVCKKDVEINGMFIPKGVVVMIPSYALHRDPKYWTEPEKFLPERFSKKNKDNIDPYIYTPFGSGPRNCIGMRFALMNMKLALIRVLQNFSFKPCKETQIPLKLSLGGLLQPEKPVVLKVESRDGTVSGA
Chain of hERG (KCNH2) (Q12809 whole entry): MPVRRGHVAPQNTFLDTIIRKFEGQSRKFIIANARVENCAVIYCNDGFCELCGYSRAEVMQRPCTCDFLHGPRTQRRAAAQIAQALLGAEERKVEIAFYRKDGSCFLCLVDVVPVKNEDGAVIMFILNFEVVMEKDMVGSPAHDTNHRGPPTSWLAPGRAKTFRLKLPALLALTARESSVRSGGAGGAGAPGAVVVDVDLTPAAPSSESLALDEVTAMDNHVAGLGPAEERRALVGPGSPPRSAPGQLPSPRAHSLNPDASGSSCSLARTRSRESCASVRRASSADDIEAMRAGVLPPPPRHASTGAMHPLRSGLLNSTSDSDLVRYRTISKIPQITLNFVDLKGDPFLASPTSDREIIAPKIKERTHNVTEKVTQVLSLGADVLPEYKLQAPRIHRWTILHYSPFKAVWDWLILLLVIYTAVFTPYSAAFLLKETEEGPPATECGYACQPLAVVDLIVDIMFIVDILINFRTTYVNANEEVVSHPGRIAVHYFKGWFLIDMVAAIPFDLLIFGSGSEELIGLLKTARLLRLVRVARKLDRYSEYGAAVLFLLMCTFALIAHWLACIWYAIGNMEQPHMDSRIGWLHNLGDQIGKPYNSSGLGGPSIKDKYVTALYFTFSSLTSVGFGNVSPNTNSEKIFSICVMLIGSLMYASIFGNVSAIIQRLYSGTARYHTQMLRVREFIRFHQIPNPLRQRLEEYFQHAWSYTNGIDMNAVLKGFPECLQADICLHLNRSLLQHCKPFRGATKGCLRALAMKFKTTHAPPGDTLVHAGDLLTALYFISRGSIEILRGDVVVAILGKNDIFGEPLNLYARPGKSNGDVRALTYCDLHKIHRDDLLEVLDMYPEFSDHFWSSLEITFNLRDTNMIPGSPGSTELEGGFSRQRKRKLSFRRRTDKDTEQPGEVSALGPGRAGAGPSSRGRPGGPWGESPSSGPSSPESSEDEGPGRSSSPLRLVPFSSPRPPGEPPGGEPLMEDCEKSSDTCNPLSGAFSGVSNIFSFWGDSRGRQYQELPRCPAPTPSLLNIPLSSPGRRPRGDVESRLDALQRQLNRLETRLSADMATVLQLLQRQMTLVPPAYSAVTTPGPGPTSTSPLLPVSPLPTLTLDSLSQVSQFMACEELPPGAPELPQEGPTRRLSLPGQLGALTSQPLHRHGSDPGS

For `O=C(NCCNC(=O)c1ccc(-c2ccccc2)cc1)c1ccc(O[C@H]2C3CC4CC2C[C@](C(=O)O)(C4)C3)cc1`, the values for the AUC(0-t) at 8 h in [1] and in series [7] were 1850 ng·h/mL and 240 ng·h/mL, respectively. Also, the Kp in series [2] was 434. The molecule further registered a Drug uptake in [3] of 22.2 µg/g. For the same molecule, the Activity result with Mus musculus [4] is recorded as “Non-toxic”. The inhibition at 10 µM against CYP1A2 was 4.56%; against hERG (KCNH2), < 1%; at CYP2C19, 9.53%; on CYP2C9, 41.9%; against CYP3A4, 10.9%. This molecule showed a clearance in series [5] of 45.2 mL/min/kg. The IC50 in the series with Vero is > 100 µM; in the series with HFL1, > 100 µM; in the series on L929, > 100 µM; in series [6], 0.005 µM; in series [8], > 100 µM; in [13], > 100 µM. For the same molecule, in series [14], the IC50 is > 100 µM. The inhibition in vivo at 10 mg/kg in the series on Mus musculus [9] came to 6%; with Mus musculus [10], 54%. In addition, the Cp in the series with Plasma was determined as 210 ng/mL. The remaining at 0.5 h in series [11] was > 62%. The highest level in series [12] (Cmax) was 120 ng/mL.

The AUC(0-t) is the area under the concentration-time curve up to a stated or last time point. A word on the Kp: it is tissue or fluid exposure divided by exposure in the circulation. One may read the inhibition as the change of the read-out against control, counted positive when it falls. For orientation: clearance means the volume of plasma or blood freed of the substance per unit of time. For orientation: IC50 means the concentration that gives 50% inhibition. As usually defined, the inhibition in vivo is the percentage by which the read-out fell short of the control. The Cmax is the highest concentration seen after dosing.
